Bioassay records (PubChem BioAssay)
Calb FLC: affects C. albicans growth with fluconazole. C. albicans CaCi-2 (fluconazole-resistant clinical isolate) + fluconazole, Alamar Blue growth, 48 h. growth inhibition, % (concentration not given with the values). actives 0.57% (n = 300,000);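 active = growth inhibition above about 58% in most replicates, limit read from the data, passing the limit was not always enough; inconclusive = exactly half the replicates above a set limit; inactive = most replicates below a set limit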;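 note: all wells also contain fluconazole at 8 µg/ml as a sub-toxic cotreatment; 0% = median of DMSO wells and 100% = median of geldanamycin control wells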
T cruzi inh: blocks replication of Trypanosoma cruzi | T. cruzi beta-gal in NIH3T3, luminescence, 90 h | inhibition, % (concentration not given with the values) | actives 1.4% (n = 300,000) | AID 1885;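 active = mean inhibition across valid replicates above about 55%, limit read from the data; inconclusive = mean below that limit but half or more replicates reach it; inactive = mean below it, under half of replicates reach it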;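 note: signal also drops with host cell toxicity which is not excluded here; 0% = plate median of DMSO wells and 100% = zero luminescence signal; higher percent means less beta-gal luminescence so fewer parasites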
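assay system = mouse NIH/3T3 fibroblasts infected with β-gal-expressing T. cruzi Tulahuen C4 | input = 5,000 NIH/3T3 host cells per well | buffer or medium = DMEM plus 2% FBS | timing = 3 h host attachment, then at least 90 h co-culture | measured by = GalScreen luminescence, 60 min | evaluation = luminescence reflecting intracellular parasite burden, expressed as percent inhibition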
Lmaj promast: reduces viability of Leishmania major promastigotes | inhibition, % at 10 µM | actives 9% (n = 200,000) | resazurin fluorescence viability; in the data active = inhibition above about 50%;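 note: promastigotes grown with compound for 44 hours at 28 °C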
NLRP3 yeast inh: NALP3 inhibition in yeast; Yeast reconstituted NLRP3/ASC/caspase-1, beta-gal luminescence, 24 h; inhibition, % at 10 µM; actives 0.39% (n = 330,000);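 active = inhibition of 50% or more; inactive = inhibition below 50%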;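 note: plate controls were induced DMSO wells for no effect and uninduced yeast grown without galactose for full effect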
NALP1 inh: NALP1 inhibition; S. cerevisiae NALP1/ASC/caspase-1 growth, X-gal OD620, 72 h; actives 0.61% (n = 280,000); inhibition, % at 10 µM; in the data active = inhibition mostly above about 24%, no sharp cut-off; inactive = mostly below about 32%
PolyA inhibitor: inhibitors of polyadenylation in S. cerevisiae | activity score, % at 12 µM | AID 1875 | S. cerevisiae SKY197-pL101 polyadenylation reporter, beta-gal luminescence; efflux-impaired pdr1/pdr3 knockout yeast; score 100 = 6 SD above DMSO | actives 0.02% (n = 300,000);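 active = lowest replicate activity score at least 50, where 100 means six control SD above control mean; inconclusive = lowest score under 50 but half or more replicates reach 50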;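 note: yeast exposed to compound for 9 h at 30 °C; higher score means more reporter readthrough which indicates perturbed polyadenylation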
* hit, by the source's call. The entries come from a sample that favours hits as a whole.

Screening O=C1CC(C(=O)N(CC2CCCO2)C(C(=O)NC2CCCCC2)c2ccncc2)CS1 (stereo not given) returned Calb FLC 32, T cruzi inh -8, Lmaj promast -2, NLRP3 yeast inh 5, NALP1 inh 3 and PolyA inhibitor -13.
CCC(=O)Nc1nc(-c2cc([N+](=O)[O-])cs2)cs1 was read as Calb FLC -5, T cruzi inh -3, Lmaj promast 90*, NLRP3 yeast inh 15, NALP1 inh -2 and PolyA inhibitor -9.
For Clc1ccc(SCCCCN2CCNCC2)cc1 the results were Calb FLC inconclusive, T cruzi inh 32, Lmaj promast 100*, NLRP3 yeast inh 16, NALP1 inh 25 and PolyA inhibitor -13.
Screening CC1(c2nnc(Cc3ccccc3)o2)CC(c2ccc(OC(F)(F)F)cc2)=NO1 (stereo not given) returned Calb FLC 3, T cruzi inh -8, NLRP3 yeast inh 30 and PolyA inhibitor -7.
For C=C(C)C1CC=C(CN2CC(C)OC(C)C2)CC1 (stereo not given) the results were Calb FLC 13, T cruzi inh 7, Lmaj promast 88*, NLRP3 yeast inh -5, NALP1 inh 41* and PolyA inhibitor -12.
COc1ccccc1NC(=S)N(Cc1ccco1)Cc1cc2cc(C)cc(C)c2[nH]c1=O was read as Calb FLC -14, T cruzi inh 7, Lmaj promast 85*, NLRP3 yeast inh -1, NALP1 inh 40 and PolyA inhibitor 25.
Screening O=C(NCc1ccccn1)c1ccc(Cl)c(S(=O)(=O)N2CCCCCC2)c1 returned Calb FLC 1, T cruzi inh 10, NLRP3 yeast inh 28, NALP1 inh 7 and PolyA inhibitor -20.
`Cc1cccc(N2CCN(C(=O)c3cc(C)oc3C)CC2C)c1` (stereo not given) gave Calb FLC -4, T cruzi inh -10, Lmaj promast 56*, NLRP3 yeast inh 1, NALP1 inh 33 and PolyA inhibitor -13.
`COc1ccccc1C1c2[nH]c3ccccc3c2CCN1Cc1cnc(C)s1` (stereo not given) gave Calb FLC -13, T cruzi inh 12, Lmaj promast 27, NLRP3 yeast inh 16, NALP1 inh -1 and PolyA inhibitor 9.
Cc1cnc(NS(=O)(=O)c2ccccc2)c(Br)c1 was read as Calb FLC 5, T cruzi inh 2, NLRP3 yeast inh 9, NALP1 inh -5 and PolyA inhibitor 6.
Screening CC1(C)COCN1S(=O)(=O)c1ccc(C(=O)Nc2nnc(-c3ccc(Cl)s3)o2)cc1 returned Calb FLC 79*, T cruzi inh 49, Lmaj promast 99*, NLRP3 yeast inh -5, NALP1 inh 7 and PolyA inhibitor -6.
Screening O=C(OCc1ccc2c(c1)OCO2)c1ccc(S(=O)(=O)N2CCCC2)cc1 returned Calb FLC 3, T cruzi inh 7, Lmaj promast -5, NLRP3 yeast inh -74, NALP1 inh -3 and PolyA inhibitor 1.
`CCCN1CCC(NCc2cn(C)nc2-c2ccc(Oc3ccccc3)cc2)CC1` gave Calb FLC 0, T cruzi inh 18, NLRP3 yeast inh 7, NALP1 inh 14 and PolyA inhibitor 16.
`CCN(CC)S(=O)(=O)c1ccc(-n2cnnn2)c(C)c1` gave Calb FLC -4, T cruzi inh -12, Lmaj promast -6, NLRP3 yeast inh -1, NALP1 inh 3 and PolyA inhibitor 5.
`COc1cc(OC)c(N(C)S(=O)(=O)c2cccc(C(=O)OCC(=O)c3c[nH]c4ccccc34)c2)cc1Cl` gave Calb FLC -10, T cruzi inh 19, Lmaj promast 97*, NLRP3 yeast inh 5, NALP1 inh 36 and PolyA inhibitor 2.
For CC12CN3CC(C)(CN(C1)C3c1ccc([N+](=O)[O-])o1)C2=O (stereo not given) the results were Calb FLC -21, T cruzi inh 80*, Lmaj promast -3, NLRP3 yeast inh -1, NALP1 inh 7 and PolyA inhibitor -5.
O=C(NC(=S)NNC(=O)c1cnccn1)c1ccc(F)cc1 was read as Calb FLC inconclusive, T cruzi inh 43, Lmaj promast 100*, NLRP3 yeast inh 15, NALP1 inh 0 and PolyA inhibitor -3.
CCOc1ccc(CCN2C(=O)c3ccc(C(=O)O)cc3C2=O)cc1OCC was read as Calb FLC 7, T cruzi inh -6, NLRP3 yeast inh 13, NALP1 inh 4 and PolyA inhibitor -10.
Screening CN(c1cccc(NC(=O)CN(c2cccc(Cl)c2)S(=O)(=O)c2ccc(Cl)cc2)c1)S(C)(=O)=O returned Calb FLC -5, T cruzi inh 23, Lmaj promast 72*, NLRP3 yeast inh 8, NALP1 inh 13 and PolyA inhibitor 14.
`N#C/C(=C\C1CC2C=CC1C2)c1nc2ccccc2[nH]1` (stereo not given) gave Calb FLC -17, T cruzi inh -14, Lmaj promast 56*, NLRP3 yeast inh 16, NALP1 inh 7 and PolyA inhibitor 31.
For CN1C2C=C3C(C#N)=C(N)C(C#N)(C#N)C(c4ccc(Br)cc4)C3C1CC2 (stereo not given) the results were Calb FLC 14, T cruzi inh 20, Lmaj promast 98*, NLRP3 yeast inh 10, NALP1 inh 17 and PolyA inhibitor 9.
For O=C(NCc1ccco1)c1ccccc1-c1nc(-c2ccc(F)cc2)no1 the results were Calb FLC -11, NLRP3 yeast inh 25, NALP1 inh 8 and PolyA inhibitor -10.
Screening Cc1ccc(N(C(=O)c2snc(C(N)=O)c2N)C(C(=O)NC2CCCC2)c2ccc(C)o2)cc1 (stereo not given) returned Calb FLC 25, T cruzi inh 24, NLRP3 yeast inh 20, NALP1 inh -3 and PolyA inhibitor 5.
Screening COC(=O)c1cccc(NC(=O)CCc2cc(OC)c(OC)c(OC)c2)c1 returned Calb FLC inconclusive, T cruzi inh -3, Lmaj promast 59*, NLRP3 yeast inh -8, NALP1 inh 20 and PolyA inhibitor 17.
`CCOC(=O)c1c(-c2ccccc2)nc2c(C)cccn12` gave Calb FLC -8, T cruzi inh 23, Lmaj promast 13, NLRP3 yeast inh 20, NALP1 inh 4 and PolyA inhibitor 11.
CCCNC(=O)NC(=O)COC(=O)c1ccc(S(=O)(=O)N(C)c2ccccc2OC)cc1 was read as Calb FLC -2, T cruzi inh -13, Lmaj promast 73*, NLRP3 yeast inh 27, NALP1 inh 21 and PolyA inhibitor -6.
Screening COc1ccc(/C=C2\SC(=O)N(CC(=O)NNC(=O)c3ccccc3O)C2=O)cc1 returned Calb FLC 25, T cruzi inh -12, Lmaj promast -5, NLRP3 yeast inh -4, NALP1 inh 0 and PolyA inhibitor 25.
`Cc1cc(C)n2nc3ccccc3c2n1` gave Calb FLC -10, T cruzi inh -10, Lmaj promast -4, NLRP3 yeast inh 3, NALP1 inh 25* and PolyA inhibitor 5.
